From paper PMC6044872 (ACS Omega, 2017)

Experiments:
[1] = test system: H292 mucoepidermoid carcinoma cells; assay: Flow cytometry binding to H292; assay type: cell-based, human
In short: (§1)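 Cells were grown 48 h, trypsinized and washed in PBS with 10% FBS. 1.0 × 10^6 cells in 200 μL antibody solution, 2 h on ice. FITC-labelled anti-mouse IgG 1 h on ice, then three washes and resuspension in PBS/10% FBS. Analysed by flow cytometry; histograms overlaid on isotype control antibody.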

[2] = test system: Calu-3 lung adenocarcinoma cells; assay: Flow cytometry binding to Calu-3; assay type: cell-based, human
In short: as §1

[3] = test system: A549 lung adenocarcinoma epithelial cells; assay: Flow cytometry binding to A549; assay type: cell-based, human
In short: as §1

[4] = test system: 184A1 mammary epithelial cells; assay: Flow cytometry binding to 184A1; assay type: cell-based, human
In short: as §1

[5] = test system: T-47D breast cancer cells; assay: Flow cytometry binding to T-47D; assay type: cell-based, human
In short: as §1

[6] = test system: MUC1 glycopeptides PDT*R-Tn-20-, 40-, 60-, 100-mer and PDT*R-STn-20-, 40-, 60-, 100-mer; assay type: binding; conditions: ELISA signals with 20-, 60- and 100-mer glycopeptides
In short: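 Streptavidin (10 μg/mL in 50 mM Tris–HCl, pH 7.5) coated overnight at 4 °C; blocked 2 h at RT. Biotinylated Tn- or STn-glycopeptides (20-, 40-, 60-, 100-mer) captured overnight at 4 °C. Antibody overnight at 4 °C, HRP-anti-mouse IgG 2 h at RT. TMB 30 min, H2SO4 stop, A450. Antibody concentration set separately for each antibody.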

B1: PankoMab: anti-MUC1 antibody (Glycotope, Germany), established using desialylated MUC1 as the immunogen (antibody, chains of the INN, looked up, V domains shown)
VH: EVQLVESGGGLVQPGGSMRLSCVASGFPFSNYWMNWVRQAPGKGLEWVGEIRLKSNNYTTHYAESVKGRFTISRDDSKNSLYLQMNSLKTEDTAVYYCTRHYYFDYWGQGTLVTVSS
VL: DIVMTQSPLSNPVTPGEPASISCRSSKSLLHSNGITYFFWYLQKPGQSPQLLIYQMSNLASGVPDRFSGSGSGTDFTLRISRVEAEDVGVYYCAQNLELPPTFGQGTKVEIK
What does the source list for B1?
Binding to H292 (in words) [1]: hardly bound; Binding to Calu-3 (in words) [2]: hardly bound; Binding to A549 (in words) [3]: hardly bound; Binding to 184A1 (in words) [4]: hardly bound; Binding to T-47D (in words) [5]: bound only to T-47D; Tandem-repeat dependence of binding [6]: tandem-repeat-dependent manner
